IC50 data for 2 molecules are collected here from ChEMBL document CHEMBL1125175, “Synthesis and DNA-binding properties of polyamine analogues” (J Med Chem, 1991).

In test [1] the test system is Nucleic Acid. As to the kind of experiment: Ability to displace ethidium bromide from double stranded synthetic Poly (dA-dT). In kind it is nucleic-acid assay. In outline: (§1)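 Fluorescence displacement. Ethidium bromide 1.6 μM final in 2 mM HEPES, 10 μM EDTA, 9.4 mM NaCl, pH 7.0, then DNA added at 2 μM final (DNA phosphate): calf thymus DNA, poly(dA-dT)·poly(dA-dT) or poly(dG-dC)·poly(dG-dC). Excitation 546 nm, emission 598 nm. Analogue titrated in aliquots. IC50 is the concentration halving ethidium–DNA fluorescence. Trial-to-trial variability generally <5%.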

Test [2] deals with Calf thymus DNA. Kind of test: Ability to displace ethidium bromide from calf thymus DNA. In kind it is nucleic-acid assay, Bos taurus. In outline: as §1
Test [3] deals with HeLa. Kind of test: Ability to inhibit 50% growth of HeLa cells. In kind it is functional, cell-based. The note with it: Homo sapiens. In outline: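 HeLa cells grown 2 days, then counted to set the baseline. Analogues added in complete medium for a further 2 days, then cells counted. Growth increase compared with untreated controls. IC50 is the concentration giving a 50% decrease in growth relative to controls.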

Test [4] concerns Nucleic Acid. As to the kind of experiment: Ability to displace ethidium bromide from double stranded synthetic poly (dG-dC). In kind it is nucleic-acid assay. The gist of the method: as §1
Test [5] relates to HeLa. As to the kind of experiment: Ability to cause aggregation of purified HeLa cell DNA. The note with it: Homo sapiens. In kind it is functional. In outline:
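HeLa DNA labelled via 3-day culture with 4 μCi [³H]thymidine, then phenol/chloroform extracted. 1.5 μg DNA (~20000 cpm) plus analogue at various concentrations in buffer of 25 mM Tris, 4.5 mM KCl, 3 mM MgCl₂, pH 7.6. Incubated 10 min at 37 °C, then centrifuged 2.5 min and supernatant counted.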

As for `CCCCNCCCNCCCCCCCCNCCCNCCCC`, the IC50 is 4.2 µM in test [1]; 20 µM in test [2]; > 500 µM in test [3]; 40 µM in test [4]; 340 µM in test [5].

As to `c1ccc(CNCCCCNCCCCCCCNCCCCNCc2ccccc2)cc1`, the IC50 in test [1] was 3.2 µM; in test [2], 10 µM; in test [3], > 500 µM; in test [4] it was 20 µM; in test [5], 95 µM.

What is called IC50 is the concentration that gives 50% inhibition. Read a high IC50 as a need for much substance.
